HTR2A ag: mouse Htr2a agonists via beta-arrestin recruitment, primary screen, cell-based, luminescence; CHO-K1 mHTR2A beta-arrestin complementation; percent of 30 µM serotonin response; 5-hydroxytryptamine receptor 2A (Mus musculus), P35363; 360,000 compounds, 0.66% hits; activation, % at 7.6 µM;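 active means activation above a run cutoff, the mean activation of all tested compounds plus 3 SD, cut at about 14% in these data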
MC4R barr agon: MC4R agonists recruiting beta-arrestin, primary screen, cell-based, luminescence, agonist arm of biased-ligand search | U2OS MC4R beta-arrestin complementation; percent of melanotan II response, DMSO zero | activation, % at 8.9 µM | 360,000 compounds, 0.98% hits | AID 540308, 2011;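 active means activation above a per-plate cutoff, the mean activation of sample wells on that plate plus 3 SD, cut at about 8% in these data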
Target sequence (P32245 whole entry, looked up): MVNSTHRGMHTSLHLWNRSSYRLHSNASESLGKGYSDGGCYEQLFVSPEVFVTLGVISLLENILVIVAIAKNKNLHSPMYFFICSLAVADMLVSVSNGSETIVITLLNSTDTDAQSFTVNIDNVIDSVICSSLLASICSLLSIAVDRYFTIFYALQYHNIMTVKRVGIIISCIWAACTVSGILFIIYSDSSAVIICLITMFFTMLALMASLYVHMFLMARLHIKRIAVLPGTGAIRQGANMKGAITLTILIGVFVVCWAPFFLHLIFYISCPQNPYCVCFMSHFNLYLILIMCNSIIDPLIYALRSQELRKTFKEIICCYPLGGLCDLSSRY
EBI2 antag: EBI2 receptor antagonists, beta-arrestin recruitment, primary screen, cell-based, luminescence, 7a,25-OHC stimulation, uHTS. 7a,25-OHC stimulated. 360,000 compounds, 0.81% hits. inhibition, % at 5 µM; in the data active means inhibition above about 38%;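 further: enzyme fragment complementation signal reports receptor beta-arrestin coupling in cells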
MC4R antagonist: MC4R antagonists of cAMP signaling, primary screen, cell-based, TR-FRET, antagonist arm of biased-ligand search | inhibition, % at 6.5 µM | 360,000 compounds, 0.48% hits | MC4R-expressing cells, MTII-stimulated cAMP, LANCE TR-FRET;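 active means inhibition above its plate's cutoff, the mean of tested wells on that plate plus 3 SD, cut at about 29% in these data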
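System: U2OS-MC4R stable cell line; Technique: Eu-cAMP/anti-cAMP TR-FRET, emission 671 nm; Repeats: single well per compound; Also added: Melanotan II; Dosing: one concentration, 6.5 µM nominal; Schedule: 30-min compound, 1-h challenge, 1-h detection, room temperature.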
A number is an active result; - = inactive; . = no result given. In the library only some 2.8% were active in any assay of this set; here they are far more common.

SMILES	HTR2A ag	MC4R barr agon	EBI2 antag	MC4R antagonist
CC(C)(C)C1CCc2sc(C(=O)NNC(=O)CCl)cc2C1 (stereo not given)	-	19	-	-
N#Cc1c(NC(=O)c2ccccc2)sc2c1CCCCC2	-	8.3	-	-
O=C(COC(=O)/C=C/c1ccc(OC(F)F)cc1)NCc1cccs1	-	-	-	-
COc1ccc2cc(CN(CC3CCCO3)C(=S)NCc3ccco3)c(=O)[nH]c2c1 (stereo not given)	-	-	-	-
O=C1c2[nH]nc(-c3ccccc3O)c2C(c2cccc(Cl)c2)N1Cc1ccco1 (stereo not given)	15	-	-	-
O=C(NCCc1ccccc1)c1cccc2c(-c3cccnc3)coc12	-	-	-	-
COc1ccc(/C=C2\SC(=O)N(CC(=O)Nc3ccc(F)cc3)C2=O)cc1O	-	9.2	-	-
Cc1nnc(NC(=O)c2sc3ccccc3c2Cl)s1	-	-	-	-
CC(=O)NC(NC(=S)Nc1cccc(Br)c1)C(Cl)(Cl)Cl (stereo not given)	-	-	-	-
COc1ccc(C(=O)Nc2c(F)c(F)c(F)c(F)c2F)cc1OC	-	.	-	.
COCCCn1c(SCc2cccc(C(F)(F)F)c2)nc2cc(OC)c(OC)cc2c1=N	-	-	57.0	-
CCOc1ccccc1NC(=O)CSc1nc2cc(O)ccc2c(=O)n1-c1ccc(OC)c(OC)c1	-	-	-	-
COc1ccc(-c2cc(C3CCN(c4ccc(C(C)=O)cc4[N+](=O)[O-])CC3)[nH]n2)cc1	-	-	-	-
COc1ccc(S(=O)(=O)Nc2cc3c4c(c2)CC(=O)N4CCC3)cc1OC	-	-	-	-
CCc1ccc2nc(N(CCCN(C)C)C(=O)c3ccc(S(=O)(=O)N4CCc5ccccc5C4)cc3)sc2c1	-	20	-	-
O=C1c2[nH]nc(-c3ccccc3O)c2C(c2ccc(F)cc2)N1Cc1ccco1 (stereo not given)	-	13	-	-
O=Nc1c(O)n(Cc2ccccc2)c2ccccc12	-	-	-	-
O=C(C1=C[C@H](c2csc3ccccc23)C[C@H](OCCCCO)O1)N1CCN(Cc2ccc3c(c2)OCO3)CC1	-	-	-	-
O=C(c1[nH]c(C(F)(F)F)nc1-c1ccccc1)N1CCN(c2ccc(C(F)(F)F)cn2)CC1	-	.	-	.
CCCCNC(=S)N(C)/N=C/c1ccc(OCC(=O)Nc2ccc(OC)cc2)c(OC)c1	-	-	-	-
COCCNC(=S)N1CCC(C(=O)c2ccc(C)cc2)CC1	-	-	-	-
Cc1ccc2[nH]c(=O)c3cc(C(=O)N(C)Cc4ccco4)sc3c2c1	-	-	-	-
O=C(CCCOc1ccccc1)N1CCN(S(=O)(=O)c2ccc(Cl)cc2)CC1	-	-	-	-
CC1(C(=O)O)CCCN1C(=O)c1cccc(F)c1 (stereo not given)	-	-	-	-
O=C1c2ccccc2-c2nnc(-c3ccccc3)cc21	-	-	69.8	-
SMILES	HTR2A ag	MC4R barr agon	EBI2 antag	MC4R antagonist
O=C(CN1CCN(Cc2ccccc2)CC1)Nc1cccc(Cl)c1Cl	-	-	-	-
COc1ccc(-c2cc3c(nn2)-c2ccccc2C3=O)cc1	-	-	50.6	-
Cc1nc(NC(=O)COC(=O)c2cc3c(s2)CCC(C)C3)c(Cl)cc1Cl (stereo not given)	-	-	-	-
CC(C)N(Cc1ccccc1)C(=O)COC(=O)CCC(=O)c1ccc(F)cc1	-	-	-	-
C=CC[C@@H](CC(=O)N[C@H](CO)Cc1ccccc1)C(=O)N[C@H](COC(=O)[C@@H](CC=C)CC(=O)OC(C)(C)C)Cc1ccccc1	-	9.8	-	-
COc1cc2c(cc1OC)C(c1ccc(-c3ccc(Cl)c(Cl)c3)o1)=NCC2	-	-	65.5	-
O=C(Oc1ccc(Cl)c2cccnc12)c1ccco1	-	-	58	-
CC1CN(C(=O)COC(=O)[C@@H](NC(=O)c2ccccc2Cl)C(C)C)CC(C)O1 (stereo not given in full)	-	-	-	-
CC(=O)NC(C)(c1ccccc1)c1nc(-c2cccc(F)c2)cs1 (stereo not given)	-	-	-	-
CCN(CC)c1ccc(/C=C2\C(=O)N(c3nnc(C)c(=O)[nH]3)N=C2C)cc1	-	-	63	-
COC(=O)c1ccc(C2C(Oc3ccccc3)C(=O)N2CCc2ccc(OC)c(OC)c2)cc1 (stereo not given)	-	8.9	-	-
CC[C@@H]1C(c2ccc(F)cc2)=NN(c2ccc(Br)cc2)[C@H]1C(=O)N1CCOC1=O	-	9.6	-	-
CCCC(=O)Nc1nnc(-c2ccc(Cl)s2)o1	27	-	-	-
O=C(CCCN1C(=O)/C(=C/c2ccccc2Cl)SC1=S)NNC(=O)c1ccccc1	-	-	42	-
N#C/C(=C/c1ccc(N2CCCCCC2)o1)c1ccc(Cl)cc1	-	-	42	-
CCC(=O)OCCNc1cc(Sc2nccn2C)c2nonc2c1[N+](=O)[O-]	-	-	53	-
CCN(c1ccccc1)S(=O)(=O)c1cccc(C(=O)OCC(=O)Nc2ccc(NC(C)=O)cc2)c1	-	-	-	-
O=C(CCCN1C(=O)S/C(=C\c2ccccc2)C1=O)NNC(=O)c1ccccc1O	-	8.4	-	-
COc1cc([N+](=O)[O-])ccc1NC(=O)/C=C/C(=O)O	-	-	-	-
Oc1c(C(c2ccccc2Cl)N2CCCC2)ccc2cccnc12 (stereo not given)	-	-	50.9	-
CN(C)CC(CCC(CN(C)C)C(=O)c1ccccc1)C(=O)c1ccccc1 (stereo not given)	-	-	47	-
O=C(O)c1ccc(NC(=S)Nc2ccc(S(=O)(=O)Nc3ccccn3)cc2)cc1	-	-	-	-
NC(N)=N/N=C/c1ccccc1	-	-	-	-
Oc1c(C(Nc2ccccn2)c2cccnc2)cc(Cl)c2cccnc12 (stereo not given)	-	-	50.1	-
CCCCCCN(C(=O)CCl)c1ccccc1	-	18	-	-
SMILES	HTR2A ag	MC4R barr agon	EBI2 antag	MC4R antagonist
CCC(=O)Nc1ccc(Cl)c(NC(=S)NC(=O)c2cc3ccccc3o2)c1	-	8.2	-	-
CC(C)[C@@H]1CC[C@@H](C)C[C@H]1OC(=O)C[n+]1cc(-c2ccc(Cl)cc2)n2c1CCCCC2	-	59	-	-
COC(=O)C[C@H]1CC[C@H](NS(=O)(=O)c2cn(C)cn2)[C@@H](CO)O1	-	.	-	.
Cc1ccc(CNC(=O)C2CCN(C(=O)Nc3ccccc3)CC2)cc1	-	-	-	-
CCOC(=O)C1CCCN(C2=NC(=O)/C(=C/c3ccc(N(C)C)cc3)S2)C1 (stereo not given)	-	-	45.0	-
CC(C)Cc1nc2oc3c(N4CCN(CCO)CC4)ncnc3c2c2c1CCCC2	-	-	51.2	-
COc1cc(Cn2c3ccc(NC(=O)NCCc4ccccc4)cc3c(=O)n2C)ccc1F	-	-	-	-
Cn1c(/C=C/c2ccc(Br)cc2)nc2ccccc2c1=O	-	9.0	-	-

Bioassay records deposited in PubChem BioAssay by several laboratories.
